Screens as filed in PubChem BioAssay.
Lmaj promast: Leishmania major promastigote growth inhibition | inhibition, % at 10 µM | Leishmania major promastigotes, resazurin fluorescence viability | 9% of 200,000 active; in the data active = inhibition above about 50%;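 also: promastigotes grown with compound for 44 hours at 28 °C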
bCat nuc transl: alters nuclear translocation of beta-catenin in HeLa cells. nuclear translocation activity, % at 5 µM. immunofluorescence imaging. 0.3% of 190,000 active;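 active = nuclear translocation activity above 50% at 5 µM, with a well cell count of 50 or more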;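 also: per-cell ratio of nuclear to cytoplasmic median beta-catenin stain intensity; plate controls were DMSO negative control for no effect and GSK-3 inhibitor IX positive control for full effect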
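test system = HeLa cells, endogenous beta-catenin | dosing = single 5 µM dose plus 0.02–20 µM confirmation series | times = compound treatment 24 h, 37°C, 5% CO2 | technique = beta-catenin immunofluorescence imaging with DAPI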
APP 5UTR inh: APP translation inhibition; 0.82% of 190,000 active; inhibition, % at 2 µM; SH-SY5Y APP 5'UTR-luciferase reporter, luminescence; AID 1285;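 active = inhibition above a set limit, derived from the sample mean plus 3 SD, cut at about 45% in these data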
Ba/F3 V617F tox: lowers viability of Ba/F3 cells expressing EpoR and JAK2V617F. ATP luminescence. inhibition, % at 5.6 µM. 1.1% of 220,000 active. AID 1446;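 active = inhibition above the campaign mean plus 3 SD over all tested compounds, cut at about 24% in these data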;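 also: cytokine-independent growth of Ba/F3 cells driven by EpoR plus mutant JAK2; 0% = DMSO-treated cells and 100% = JAK inhibitor I control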
BaF3 tox: parental Ba/F3 viability inhibition as JAK2V617F counter-screen; 1.1% of 220,000 active; inhibition, % at 5.6 µM; AID 1486; CellTiter-Glo ATP luminescence;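 active = inhibition above a per-campaign cutoff, the mean inhibition of all tested compounds plus 3 SD, cut at about 27% in these data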;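 also: 0% = DMSO wells and 100% = JAK Inhibitor I control wells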
MT stabilize HCS: stabilizes microtubules in HeLa cells; HeLa tubulin immunostaining HCS, 24 h; share of cells brighter than vehicle mean+2SD; % tubulin-high responders, % at 10 µM; 0.83% of 200,000 active; AID 2205;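 active = plate Z-score above 3 for both tubulin-high and condensed-nucleus cell shares, with cell loss under 80%, at 10 µM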;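 also: anti alpha tubulin signal scored within the nucleus-defined area of each cell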
* hit, by the source's call; . = no result shown. Hits are enriched below; roughly 9.6% of the tested compounds scored in any of these assays.

SMILES	Lmaj promast	bCat nuc transl	APP 5UTR inh	Ba/F3 V617F tox	BaF3 tox	MT stabilize HCS
O=C(CCc1nnc(CCCCc2ccccc2)o1)NCCN1CCOC1=O	-4	0	15	0	-1	3
C=CCc1ccc(OCC(O)COc2ccc(CC=C)cc2OC)c(OC)c1	12	.	10	6	5	1
Cc1ccc(N2CCN(c3cc(C)nc4nc(C)nn34)CC2)c(C)c1	-3	-2	9	0	4	4
COc1ccc(OC)c(CN2CCCC(C(=O)N3CCCCC3)C2)c1 (configuration not stated)	6	-4	8	6	11	2
O=C(N/N=C/c1ccc2c(c1)OCO2)c1cc(-c2ccccc2Cl)nc2ccccc12	56*	.	5	3	6	3
Cn1cc(/C=N/n2cnc3scc(-c4ccccc4)c3c2=O)c2ccccc21	23	71*	92*	2	5	28*
COc1cc(C(=O)Nc2ccc(S(=O)(=O)N3CCCCC3C)cc2)cc(OC)c1OC (configuration not stated)	20	-2	3	3	2	3
OCCC1CN(Cc2cccc(-n3cccn3)c2)CCN1Cc1ccccc1 (configuration not stated)	79*	0	7	3	7	4
Brc1ccc(-c2cn3nc4c(nc3n2)CCCC4)cc1	42	3	-186	-2	2	1
COCCNC(=O)c1ccccc1NC(=O)CN(c1ccc2c(c1)OCO2)S(C)(=O)=O	-2	.	6	-2	1	8
CC1CCN(CCOCCOc2ccccc2-c2ccccc2)CC1	83*	-1	-27	0	1	3
CCOC(=O)CN1C(=O)S/C(=C/c2ccc3c(c2)n(C)c(=O)n3C)C1=O	69*	-4	-11	4	4	2
CC(C)OC(=O)c1cc(NC(=S)Nc2ccc([N+](=O)[O-])cc2)cc(C(=O)OC(C)C)c1	100*	0	.	4	6	3
CCc1ccc(N(CC(=O)Nc2nc3ccc(C)cc3s2)S(=O)(=O)c2c(C)noc2C)cc1	52*	.	-3	-2	6	7
C/C(N)=C(/C#N)C(=O)CSc1nc2ccccc2[nH]1	2	-1	-18	-1	9	2
COc1cscc1C(N)=O	.	-1	.	-5	1	.
COC(=O)c1ccc(CC(=O)c2c(C)cc(O)cc2O)o1	-5	5	13	-2	1	4
Cc1ccc(NC(=O)CSc2nnc(CCC(=O)O)c(=O)[nH]2)cc1	.	0	.	-4	1	.
CC(C)(C)c1ccc(C(=O)Cn2nc(C(=O)O)c3ccccc3c2=O)cc1	.	2	.	3	1	.
c1ccc(SCCOCCn2cncn2)cc1	1	1	-21	-1	4	3
CC1=CC2=NC(=O)/C(=C\c3ccc(-c4cccc(Cl)c4)o3)C(=N)N2O1	58*	119*	-2	4	13	20*
CCOC(=O)c1c(C)[nH]c(C(=O)N2CCN(c3ccc(OC)cc3)CC2)c1C	-5	-1	3	3	3	5
Cc1ccc(NC(=O)Cn2nc(-c3ccccc3Cl)ccc2=O)c(Br)c1	6	0	-14	-4	1	5
COc1cc(/C=N/Nc2snc(SC)c2C#N)ccc1O	10	24	83*	73*	62*	49*
C#CCOCCOCCOCCNc1nc(N2CCN(C(=O)Cn3cc(CCCN=C(N)N)nn3)CC2)nc(N2CCN(C(=O)[C@H]([C@@H](C)CC)n3cc(CCCN=C(N)N)nn3)CC2)n1	-5	.	6	-1	4	5
SMILES	Lmaj promast	bCat nuc transl	APP 5UTR inh	Ba/F3 V617F tox	BaF3 tox	MT stabilize HCS
Cc1cc(C(=O)NN)c(Cl)cc1Cl	.	-1	.	1	0	.
COc1ccccc1C(=O)N1c2ccccc2Sc2ccccc21	16	14	-15	-2	7	11*
Cc1cc[n+](C(C)C(=O)c2ccc(-c3ccccc3)cc2)cc1 (configuration not stated)	90*	0	0	81*	66*	2
CCCCc1nnc(NC(=O)COC)s1	-1	0	-3	-1	2	3
NC(=O)C1CCN(CC(=O)Nc2ccccc2Sc2ccc(Cl)cc2)CC1	93*	1	9	0	10	4
CCC(C)C(=O)Nn1c(C2CC2)nc2cc(OC)c(OC)cc2c1=O (configuration not stated)	-2	-1	-8	-1	3	5
O=C(O)c1cc(NS(=O)(=O)c2ccc(N3CCCCC3)c([N+](=O)[O-])c2)cc(C(=O)O)c1	77*	-1	7	1	4	2
CCOCCCNC(=O)C(NC(=O)Cc1cccs1)c1ccc(OC)cc1 (configuration not stated)	-5	6	6	-1	2	4
COc1ccc(NC(=O)c2cccc(Oc3ccc([N+](=O)[O-])cc3Cl)c2)cc1	-5	93*	-8	1	3	8
CC(C(=O)Nc1ccc([N+](=O)[O-])cc1)N1CCN(C/C=C/c2ccccc2)CC1 (configuration not stated)	82*	4	3	-4	6	3
CCCCN(CC)CCCNC(=O)C1CCN(c2ncnc3c2sc2cccc(F)c23)CC1	100*	0	-5	4	12	2
CC(=O)c1c(C)nc2ccccc2c1N	96*	0	-4	3	5	4
Cc1cc2cc(CN(Cc3ccc4c(c3)OCO4)Cc3nnnn3C3CCCC3)c(=O)[nH]c2cc1C	24	-1	-7	-2	-1	3
Cc1c(N2C(=O)CSC23C(=O)Nc2ccccc23)c(=O)n(-c2ccccc2)n1C (configuration not stated)	-6	2	-13	-1	3	3
C=CCc1ccccc1OCC(=O)O	.	-2	.	0	2	.
O=C(Nc1ccc(F)cc1F)c1csc(-c2ccncc2)n1	-1	-5	-21	5	8	1
O=C(NCc1ccccc1)C(c1ccccc1)N(Cc1ccc2c(c1)OCO2)C(=O)Cc1cccs1 (configuration not stated)	79*	0	-5	0	-1	3
COc1ccc(N2CCN(C(CNC(=O)c3ccc4c(c3)OCO4)c3ccco3)CC2)cc1 (configuration not stated)	5	0	2	-2	2	2
Cc1ccc(NC(=O)Nc2ccccc2C#N)c(Cl)c1	66*	1	-3	0	1	3
C=CCN(CC=C)c1cnn(-c2nc3ccccc3[nH]2)c(=O)c1Cl	65*	-3	-142	0	5	2
COc1cc(CNCc2cccs2)ccc1OCC(=O)NC(C)(C)C	89*	2	4	2	9	2
Clc1cccc(N/N=C/c2ccc(N3CCOCC3)cc2)c1	83*	2	-15	1	3	2
COC(=O)CSC1=C(C#N)C(c2ccc(C)o2)CC(=O)N1 (configuration not stated)	-6	2	-8	7	43*	17*
